Measurements reported in ChEMBL document CHEMBL3112419, “Hydroxy fatty acids for the delivery of dideoxynucleosides as anti-HIV agents” (Bioorg Med Chem Lett, 2014).
pIC50: −log10 of the molar value.

Experiments:
[1] = system: Human immunodeficiency virus 1; assay: Antiviral activity against HIV-1 3B infected in human MT4 cells; type: functional, organism-based; settings: Human immunodeficiency virus 1, 3B
Procedure, shortened: (§1)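 MT-4 cell cultures infected with wild-type HIV-1 or HIV-2, with cytotoxicity assessed in parallel in the same cells. Lipid-nucleotide conjugates were purified as Na⁺ salts and tested as diastereomeric mixtures. Parent dideoxynucleosides were run alongside as references.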

[2] = system: Human immunodeficiency virus 2; assay: Antiviral activity against HIV-2 ROD infected in human CEM/0 cells; type: functional, organism-based; settings: Human immunodeficiency virus 2, ISOLATE ROD, CCRF-CEM
Procedure, shortened: (§2)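 HIV-2 strain ROD was tested in wild-type CEM (CEM/0) cells and in thymidine kinase-deficient CEM (CEM/TK⁻) cells. Conjugates were tested as diastereomeric mixtures, and parent nucleosides were included as references.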

[3] = Cytotoxicity against human MT4 cells; type: cell-based; procedure, shortened: as §1
[4] = Cytotoxicity against human CEM/0 cells; type: cell-based, CCRF-CEM
[5] = system: Human immunodeficiency virus 2; assay: Antiviral activity against HIV-2 ROD infected in human MT4 cells; type: functional, organism-based; settings: Human immunodeficiency virus 2, ISOLATE ROD; procedure, shortened: as §1
[6] = system: Human immunodeficiency virus 2; assay: Antiviral activity against HIV-2 ROD infected in thymidine kinase-deficient human CEM cells; type: functional, organism-based; settings: Human immunodeficiency virus 2, ISOLATE ROD, CCRF-CEM; procedure, shortened: as §2

SMILES | pIC50 [1] | pIC50 [2] | CC50 [3] | CC50 [4] | pIC50 [5] | pIC50 [6]
Nc1ncnc2c1ncn2[C@H]1C=C[C@@H](CO)O1 | < 3.56 | ≤ 4.44 | 278 µM | 360 µM | < 3.56 | ≤ 4.09
CCCCCCCCCCCCCCCCC(OP(=O)(O)OC[C@@H]1C=C[C@H](n2cc(C)c(=O)[nH]c2=O)O1)C(=O)O (some centres not stated) | 6.40 | < 4.40 | 64.7 µM | 92.6 µM | 6.40 | < 4.40
CCCCCCCCCCCCCCCC(CC(=O)O)OP(=O)(O)OC[C@@H]1C=C[C@H](n2cc(C)c(=O)[nH]c2=O)O1 (some centres not stated) | 4.96 | < 3.70 | > 198 µM | > 198 µM | 4.79 | < 4.40
CCCCCCCCCCCCCCCCC(OP(=O)(O)OC[C@@H]1C=C[C@H](n2cnc3c(N)ncnc32)O1)C(=O)O (some centres not stated) | 6.72 | 4.60 | 97.8 µM | 81.3 µM | 6.96 | < 4.41
CCCCCCCCCCCCCCCCC(OP(=O)(O)OC[C@@H]1CC[C@H](n2ccc(N)nc2=O)O1)C(=O)O (some centres not stated) | 5.01 | 5.12 | 94.1 µM | 91.1 µM | 5.24 | < 4.39
Cc1cn([C@H]2C=C[C@@H](CO)O2)c(=O)[nH]c1=O [STAVUDINE] | 6.59 | 5.06 | 327 µM | > 268 µM | 6.40 | ≤ 3.92
Nc1ccn([C@H]2CC[C@@H](CO)O2)c(=O)n1 [ZALCITABINE] | 6.00 | 6.30 | 325 µM | 179 µM | 5.72 | 5.72
Cc1cn([C@H]2C[C@H](N=[N+]=[N-])[C@@H](CO)O2)c(=O)[nH]c1=O [ZIDOVUDINE] |  | 7.40 | > 93.5 µM | > 468 µM | 8.15 | < 4.83
